Assay results reported in ChEMBL document CHEMBL4406888, “Synthesis of analogs of the Gwt1 inhibitor manogepix (APX001A) and in vitro evaluation against Cryptococcus spp” (Bioorg Med Chem Lett, 2019).
In brackets after ≈: the same amount, converted by molar mass.

Experiments:
Cryptococcus neoformans = assay: Antifungal activity against Cryptococcus neoformans incubated for 72 hrs by broth micro dilution method; format: functional
Cryptococcus gattii = assay: Antifungal activity against Cryptococcus gattii incubated for 72 hrs by broth micro dilution method; format: functional
[1] = Half life in human liver microsomes at 1 uM preincubated for 5 mins followed by NADPH addition and measured for 45 mins by LC/MS analysis; format: ADME, Microsome; settings: for t1/2: microsomes, 0.75 h, 1 µM
HepG2 = assay: Cytotoxicity against human HepG2 cells assessed as reduction in cell viability at 3 uM by CellTiter-Glo luminescent cell viability assay relative to control; format: cell-based; settings: hepg2, 3 µM
[2] = target: T1, GPI-anchored wall transfer protein 1 (Candida albicans (strain SC5314 / ATCC MYA-2876) (Yeast)) (UniProt Q873N2); assay: Antifungal activity against Candida albicans GWT1 expressed in Saccharomyces cerevisiae assessed as overexpression ratio
T1 sequence (whole entry): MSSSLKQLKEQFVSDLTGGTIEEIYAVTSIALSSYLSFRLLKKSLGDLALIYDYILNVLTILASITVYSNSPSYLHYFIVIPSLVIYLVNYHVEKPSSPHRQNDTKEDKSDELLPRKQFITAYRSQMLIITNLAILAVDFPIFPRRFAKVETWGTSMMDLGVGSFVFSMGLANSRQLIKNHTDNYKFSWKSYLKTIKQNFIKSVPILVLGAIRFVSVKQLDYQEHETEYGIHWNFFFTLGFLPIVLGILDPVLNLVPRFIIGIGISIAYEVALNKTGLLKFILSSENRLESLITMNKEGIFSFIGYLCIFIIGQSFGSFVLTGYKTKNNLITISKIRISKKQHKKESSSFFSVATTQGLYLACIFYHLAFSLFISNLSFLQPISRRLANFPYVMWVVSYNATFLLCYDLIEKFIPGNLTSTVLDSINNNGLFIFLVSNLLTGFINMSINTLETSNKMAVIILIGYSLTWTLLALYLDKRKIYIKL
How it was run: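 MICs measured against S. cerevisiae strains expressing high and low levels of Gwt1. The value is the ratio of the two strains' MICs.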

[3] = target: T2, PIGW (glucosaminyl-phosphatidylinositol-acyltransferase) (Homo sapiens, UniProt Q7Z7B1); assay: Inhibition of human PIGW expressed in Saccharomyces cerevisiae at 16 uM by spectrophotometric analysis relative to control; settings: Saccharomyces cerevisiae expressing human PIGW
T2 sequence (Q7Z7B1 whole entry): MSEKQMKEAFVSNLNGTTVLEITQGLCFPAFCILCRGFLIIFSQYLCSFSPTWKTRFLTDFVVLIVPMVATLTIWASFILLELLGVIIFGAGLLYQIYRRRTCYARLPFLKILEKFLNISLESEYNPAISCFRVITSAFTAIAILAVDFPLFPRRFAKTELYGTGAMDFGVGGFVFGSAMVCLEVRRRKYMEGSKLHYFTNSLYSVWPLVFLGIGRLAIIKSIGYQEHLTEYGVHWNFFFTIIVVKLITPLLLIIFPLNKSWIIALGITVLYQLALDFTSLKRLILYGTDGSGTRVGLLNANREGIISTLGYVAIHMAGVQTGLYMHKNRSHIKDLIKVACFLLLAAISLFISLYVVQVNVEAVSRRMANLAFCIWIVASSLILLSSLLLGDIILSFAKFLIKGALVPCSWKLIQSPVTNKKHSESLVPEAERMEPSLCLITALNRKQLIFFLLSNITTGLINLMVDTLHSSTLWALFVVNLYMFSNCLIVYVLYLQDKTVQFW

| Compound | MIC (Cryptococcus neoformans) | MIC (Cryptococcus gattii) | t1/2 [1] | Cell viability (% of control) (HepG2) | Ratio [2] | inhibition at 16 µM [3] | half-life at 1 µM ([1]; liver microsomes) |
| --- | --- | --- | --- | --- | --- | --- | --- |
| CC(Oc1ccc(Cc2cc(-c3cccnc3N)on2)cn1)c1ccccc1F (configuration not stated) | 0.25 µg/mL (≈ 0.64 µM) | 0.5 µg/mL (≈ 1.28 µM) | – | – | – | – | – |
| Nc1ncccc1-c1cc(Cc2ccc(Oc3cccc(F)c3)nc2)no1 | 0.008 µg/mL (≈ 0.0221 µM) | 0.016 µg/mL (≈ 0.0442 µM) | 93.9 min | 102% | 8 | 0% | – |
| Nc1ncccc1-c1cc(Cc2ccc(OCc3ccccc3F)nc2)no1 | 0.031 µg/mL (≈ 0.0824 µM) | 0.031 µg/mL (≈ 0.0824 µM) | – | – | – | – | – |
| Nc1ncccc1-c1cc(Cc2ccc(Cc3ccco3)cc2)no1 | 0.016 µg/mL (≈ 0.0483 µM) | 0.016 µg/mL (≈ 0.0483 µM) | 3.15 min | – | – | – | – |
| Nc1ncccc1-c1cc(Cc2ccc(OCc3ccccc3)cc2)no1 | 0.031 µg/mL (≈ 0.0867 µM) | 0.031 µg/mL (≈ 0.0867 µM) | – | – | – | – | – |
| Nc1ncccc1-c1cc(Cc2ccc(OCc3ccncc3)nc2)no1 | 0.008 µg/mL (≈ 0.0223 µM) | 0.008 µg/mL (≈ 0.0223 µM) | 20.3 min | – | – | – | – |
| Nc1ncccc1-c1cc(Cc2ccc(Nc3ccccc3F)nc2)no1 | 0.016 µg/mL (≈ 0.0443 µM) | 0.016 µg/mL (≈ 0.0443 µM) | 37.1 min | – | – | – | – |
| Nc1ncccc1-c1cc(Cc2ccc(OCCc3ccccc3F)nc2)no1 | 0.031 µg/mL (≈ 0.0794 µM) | 0.031 µg/mL (≈ 0.0794 µM) | – | – | – | – | – |
| Nc1ncccc1-c1cc(Cc2ccc(OCc3cccc(Cl)c3)nc2)no1 | 0.016 µg/mL (≈ 0.0407 µM) | 0.016 µg/mL (≈ 0.0407 µM) | – | 98% | 4 | 80% | – |
| Nc1ncccc1-c1cc(Cc2ccc(Oc3ccccc3F)nc2)no1 | 0.016 µg/mL (≈ 0.0442 µM) | 0.031 µg/mL (≈ 0.0855 µM) | – | – | – | – | – |
| Nc1ncccc1-c1cc(Cc2ccc(CNc3ccccc3)cc2)no1 | 0.125 µg/mL (≈ 0.351 µM) | 0.063 µg/mL (≈ 0.177 µM) | – | – | – | – | – |
| Nc1ncccc1-c1cc(Cc2ccc(OCCc3cccc(F)c3)nc2)no1 | 0.063 µg/mL (≈ 0.161 µM) | 0.063 µg/mL (≈ 0.161 µM) | – | – | – | – | – |
| Cc1occc1COc1ccc(Cc2cc(-c3cccnc3N)on2)cn1 | 2 µg/mL (≈ 5.52 µM) | 2 µg/mL (≈ 5.52 µM) | – | – | – | – | – |
| Nc1ncccc1-c1cc(Cc2ccc(Cc3cccc(F)n3)cc2)no1 | 0.031 µg/mL (≈ 0.086 µM) | 0.016 µg/mL (≈ 0.0444 µM) | – | – | – | – | – |
| Cc1nccc(NCc2ccc(Cc3cc(-c4cccnc4N)on3)cc2)n1 | > 4 µg/mL | > 4 µg/mL | – | – | – | – | – |
| O=C(c1ccc(F)cc1)C1CCN(CCn2c(=O)[nH]c3ccccc3c2=O)CC1 [KETANSERIN] | – | – | – | – | – | – | 40.8 min |
| Nc1ncccc1-c1cc(Cc2ccc(OCC3CCC3)nc2)no1 | 0.016 µg/mL (≈ 0.0476 µM) | 0.008 µg/mL (≈ 0.0238 µM) | 4.65 min | – | – | – | – |

| Compound | MIC (Cryptococcus neoformans) | MIC (Cryptococcus gattii) | t1/2 [1] | Cell viability (% of control) (HepG2) | Ratio [2] | inhibition at 16 µM [3] | half-life at 1 µM ([1]; liver microsomes) |
| --- | --- | --- | --- | --- | --- | --- | --- |
| Nc1ncccc1-c1cc(Cc2ccnc(OCc3cccc(F)c3)c2)no1 | 0.031 µg/mL (≈ 0.0824 µM) | 0.031 µg/mL (≈ 0.0824 µM) | – | – | – | – | – |
| Nc1ncccc1-c1cc(Cc2ccc(COc3ccccc3)cc2)no1 | 0.125 µg/mL (≈ 0.35 µM) | 0.063 µg/mL (≈ 0.176 µM) | – | – | – | – | – |
| Nc1ncccc1-c1cc(Cc2ccnc(OCCc3cccc(F)c3)c2)no1 | 0.5 µg/mL (≈ 1.28 µM) | 1 µg/mL (≈ 2.56 µM) | – | – | – | – | – |
| Nc1ncccc1-c1cc(Cc2ccc(CNCc3ccn[nH]3)cc2)no1 | > 4 µg/mL | > 4 µg/mL | – | – | – | – | – |
| Nc1ncccc1-c1cc(Cc2ccc(OCC3CC3)nc2)no1 | 0.031 µg/mL (≈ 0.0962 µM) | 0.016 µg/mL (≈ 0.0496 µM) | – | – | – | – | – |
| Nc1ncccc1-c1cc(Cc2ccc(Cc3ccccc3)cc2)no1 | 0.031 µg/mL (≈ 0.0908 µM) | 0.008 µg/mL (≈ 0.0234 µM) | – | – | – | – | – |
| Nc1ncccc1-c1cc(Cc2ccc(CCc3ccccc3)cc2)no1 | 0.5 µg/mL (≈ 1.41 µM) | 0.5 µg/mL (≈ 1.41 µM) | – | – | – | – | – |
| Nc1ncccc1-c1cc(Cc2ccc(OCc3cccc(F)c3)nc2)no1 | 0.016 µg/mL (≈ 0.0425 µM) | 0.016 µg/mL (≈ 0.0425 µM) | 62.3 min | 97% | 8 | 5% | – |
| Nc1ncccc1-c1cc(Cc2ccc(CNc3cccc(F)n3)cc2)no1 | 0.25 µg/mL (≈ 0.666 µM) | 0.25 µg/mL (≈ 0.666 µM) | – | – | – | – | – |
| Nc1ncccc1-c1cc(Cc2ccc(OCc3ccncc3)cc2)no1 | 0.016 µg/mL (≈ 0.0446 µM) | 0.008 µg/mL (≈ 0.0223 µM) | 17.3 min | – | – | – | – |
| Nc1ncccc1-c1cc(Cc2ccc(Cc3ccc(F)o3)cc2)no1 | 0.016 µg/mL (≈ 0.0458 µM) | 0.016 µg/mL (≈ 0.0458 µM) | 14.4 min | – | – | – | – |
| Nc1ncccc1-c1cc(Cc2ccc(Oc3ccccn3)cc2)no1 | 0.016 µg/mL (≈ 0.0465 µM) | 0.008 µg/mL (≈ 0.0232 µM) | 61.5 min | 77% | – | – | – |
| Nc1ncccc1-c1cc(Cc2ccc(OCc3ccoc3)nc2)no1 | 0.016 µg/mL (≈ 0.0459 µM) | 0.031 µg/mL (≈ 0.089 µM) | – | – | – | – | – |
| Nc1ncccc1-c1cc(Cc2ccc(COc3ccccn3)cc2)no1 [MANOGEPIX] | 0.25 µg/mL (≈ 0.698 µM) | 0.125 µg/mL (≈ 0.349 µM) | 49.9 min | 98% | 8 | 0% | – |
| Nc1ncccc1-c1cc(Cc2ccc(Cn3cccn3)cc2)no1 | 0.25 µg/mL (≈ 0.754 µM) | 0.063 µg/mL (≈ 0.19 µM) | – | – | – | – | – |
| Nc1ncccc1-c1cc(Cc2ccc(Oc3cccc(F)n3)cc2)no1 | 0.008 µg/mL (≈ 0.0221 µM) | 0.004 µg/mL (≈ 0.011 µM) | 43 min | 93% | 16 | 0% | – |
